In test [1] the target is Dipeptidyl peptidase 4 (Homo sapiens, UniProt P27487). As to the kind of experiment: Inhibition of recombinant human DPP4 using H-Gly-Pro-AMC as substrate measured after 10 mins.
Test [2] relates to Mus musculus. As to the kind of experiment: Hypoglycemic activity in albino CD-1 mouse assessed as reduction in blood glucose level at 10 mg/kg, po pretreated for 0.5 hrs followed by glucose challenge and measured after 30 to 90 mins by OGTT. The test is classed as functional, organism-based. The procedure, abridged: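 Male CD-1 albino mice, 25–35 g, randomized by weight into groups of 5, fasted 12 h. Compounds mixed with a few drops of Tween 80 or DMSO, dissolved in distilled water, given orally at 10 mg/kg 0.5 h before an oral glucose load (2.5 g/kg). Controls got vehicle only. Blood glucose read by glucometer at 0, 30, 60, 90 min. Mean ± SD, n = 5.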

Activity calls are given as the source filed them. No cut-off for these calls is given here.

Dipeptidyl peptidase 4, sequence (P27487 whole entry): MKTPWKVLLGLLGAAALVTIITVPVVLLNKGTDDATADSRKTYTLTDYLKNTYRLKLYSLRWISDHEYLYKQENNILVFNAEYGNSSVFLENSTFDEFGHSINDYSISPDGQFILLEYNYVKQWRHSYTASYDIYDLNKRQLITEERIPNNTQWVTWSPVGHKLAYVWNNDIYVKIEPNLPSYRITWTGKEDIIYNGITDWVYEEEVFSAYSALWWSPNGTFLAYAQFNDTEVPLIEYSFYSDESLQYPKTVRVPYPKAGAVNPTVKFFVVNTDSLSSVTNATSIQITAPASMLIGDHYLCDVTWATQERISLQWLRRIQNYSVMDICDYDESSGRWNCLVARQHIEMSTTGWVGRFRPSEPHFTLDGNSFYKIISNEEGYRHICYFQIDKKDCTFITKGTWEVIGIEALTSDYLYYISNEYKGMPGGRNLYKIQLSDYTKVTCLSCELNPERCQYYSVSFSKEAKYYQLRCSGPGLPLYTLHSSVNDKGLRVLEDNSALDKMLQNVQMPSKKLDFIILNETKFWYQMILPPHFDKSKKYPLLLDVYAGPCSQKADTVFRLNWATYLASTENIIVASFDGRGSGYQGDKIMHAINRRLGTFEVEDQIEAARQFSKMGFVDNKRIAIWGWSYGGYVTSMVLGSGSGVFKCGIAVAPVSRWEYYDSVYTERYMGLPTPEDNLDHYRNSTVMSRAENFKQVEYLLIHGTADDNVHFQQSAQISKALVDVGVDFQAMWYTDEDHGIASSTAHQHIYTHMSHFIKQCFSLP

As to `N#C[C@@H]1CCCN1C(=O)CN1C[C@H]2C[C@H](C1)c1c(Br)cc(Br)c(=O)n1C2`, the IC50 result in test [1] is listed as “Not Active”. Also, in test [2], the outcome was inactive.
The corresponding values for `N#C[C@@H]1CCCN1C(=O)CN1C[C@H]2C[C@H](C1)c1cccc(=O)n1C2` are “Not Active” and “inactive”.
As to `CC12CCC([C@H](NCC(=O)N3CCC[C@H]3C#N)C1=O)C2(C)C` (single isomer, unassigned), the outcome in test [2] was Active.
`CC1(C)[C@@H]2CC[C@@]1(C)[C@H](NCC(=O)N1CCC[C@H]1C#N)C2`: the result in test [2] was Active.
`N#C[C@@H]1CCCN1C(=O)CN1C[C@H]2C[C@H](C1)c1ccc([N+](=O)[O-])c(=O)n1C2`: in test [1], the IC50 entry is recorded as “Not Active”. Moreover, the outcome in test [2] was inactive.
The corresponding values for `N#C[C@@H]1CCCN1C(=O)CN1C[C@H]2C[C@H](C1)c1c(Cl)cc(Cl)c(=O)n1C2` are “Not Active” and “inactive”.
`CC1(C)[C@H]2CC[C@]1(C)[C@@H](O)[C@H]2NCC(=O)N1CCC[C@H]1C#N` (stereo in doubt): the outcome in test [2] was Active.
On the same count and under the same terms, for `CC1(C)[C@H]2CC[C@]1(C)[C@@H](NCC(=O)N1CCC[C@H]1C#N)C2` the value was “Active”; for `N#C[C@@H]1CCCN1C(=O)CNC12CC3CC(CC(O)(C3)C1)C2`, “Active”.
`N#C[C@@H]1CCCN1C(=O)CN1C[C@H]2C[C@H](C1)c1c(Cl)ccc(=O)n1C2`: in test [1], the IC50 result is on record as “Not Active”. Also, in test [2], the outcome was inactive.

Source of the values: ChEMBL document CHEMBL4229489, “Synthesis and evaluation of camphor and cytisine-based cyanopyrrolidines as DPP-IV inhibitors for the treatment of type 2 diabetes mellitus” (Bioorg Med Chem, 2018).
